For 72 compounds, cytotoxicity results are on record in ChEMBL document CHEMBL4513216, “Probing the Open Global Health Chemical Diversity Library for Multistage-Active Starting Points for Next-Generation Antimalarials” (ACS Infect Dis, 2020).

The series can be described thus: Toxicity liver stage against HepG2, at 10uM. It is filed as cell-based. On the set-up: test concentration 10 uM, cell line HepG2-A16-CD81EGFP. As to conditions: human, HepG2-A16-CD81EGFP cells; read-out: INHIBITION
In outline:
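Uninfected HepG2-A16-CD81EGFP cells, 3 × 10^3 per well, 1536-well, plated on prespotted compound at 10 μM final, parasite-free screening media added to match infected plates; puromycin 10 μM positive, DMSO 0.5% negative; run in parallel with 48 h PbLuc assay at 37 °C, 5% CO2; viability by CellTiter-Glo luminescence, normalized to controls.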
For the compound `O=S(=O)(CCN1CCN(c2ccccc2O)CC1)c1ccc(Cl)cc1`, the cytotoxicity at 10 µM worked out at 14.4%. Next, `CC(C)(C)c1coc([C@@H]2COCCN2Cc2ccccn2)n1`: -4.04%; `O[C@@H]1C[C@@H](c2nc(Cc3ccccc3)no2)N(CC2CC2)C1`: -3.5%. Under `COCCn1ccc(=O)c(OCC(=O)Nc2cccc(OC)c2)c1C` stands -2.74%; under `Cn1nnc2c(N3CC(C(=O)NCc4cccs4)C3)ncnc21`, 4.29%; under `CN(C)Cc1nn(C)c2c1CN(C(=O)Nc1cccc(F)c1)C2`, 4.23%. As to `O=C1Nc2ccccc2CC12CCN(CCO)C2` (configuration not stated), the cytotoxicity at 10 µM was found to be 6.62%. In the case of `O=C(C1CC=CC1)N1CCC2(CCC(=O)N2Cc2cccc(F)c2)CC1`, the cytotoxicity at 10 µM was -3.2%. Under `Cc1ccoc1C(=O)N1CC[C@@H]2O[C@@H](C)C[C@H]2C1` stands 2.26%; under `Cc1nn(C)c2c(NCCn3cccn3)ncnc12`, -1.26%. Next, `CCN(CC)CCCNCc1cc2cccc(C)c2[nH]c1=O`: -7.06%; `CN(C)c1nccc(C2CCN(C(=O)CO)CC2)n1`: -23.6%.

As to `Cc1ccc2[nH]c(=O)c(CNCCCN3CCOCC3)cc2c1`, the cytotoxicity at 10 µM was -14.9%. Under `CN1CCOC(C(=O)Nc2nc(-c3ccccc3F)n[nH]2)C1` (configuration not stated) stands 8.65%; under `COCC(=O)N1CCN(Cn2nc(C)c(Br)c2C)CC1`, 0.633%. Next, `NC1(c2nc(-c3cccs3)cc(=O)[nH]2)CCCC1`: 4.19%; `O=C(Cn1nc(-c2ccc(F)cc2)oc1=O)NCC1CCCO1` (configuration not stated): 1.62%; `N#Cc1cc(C#N)c(SCCC(=O)Nc2ccc(F)cc2)nc1N`: 4.89%. As for `Cc1ccc(-c2nc(C(=O)N3CCCCC3CNS(C)(=O)=O)cs2)cc1` (configuration not stated), the cytotoxicity at 10 µM is -2.14%. Under `CN(C)c1ncccc1CNC(=O)NCc1ccco1` stands -3.26%; under `CCCN1CCC(NCc2ccncc2)CC1`, -6.79%. Under `CN(CC(=O)N1CCN(c2ccccn2)CC1)c1ccc(Cl)cn1` stands -2.3%.

Regarding `Cc1ccsc1C(=O)N1CCC(Nc2cccnc2)CC1`, the cytotoxicity at 10 µM is -136%. Under `CN(C)C(=O)Cc1ccc(NC(=O)NC2CCCC2)cc1` stands -1.92%.

On to `CCn1cc(C(=O)Nc2ccc(C)cc2C(=O)OC)cn1`, for which the cytotoxicity at 10 µM turned out to be 5.47%.

On to `CCS(=O)(=O)CC(C)N(C)C(=O)NCCc1cccc(F)c1F` (configuration not stated), for which the cytotoxicity at 10 µM stood at 8.28%.

As for `O=C(c1ccncc1)N1CCn2c(nnc2-c2ccccc2)C1`, the cytotoxicity at 10 µM turned out to be 4.45%. Next, `Cc1cccc(-c2c[nH]c(C3CCCN3C(=O)c3cc(C)n[nH]3)n2)c1` (configuration not stated): 4%; `N#CCCN(Cc1cccnc1)C(=O)c1cccc(-n2cnnn2)c1`: 2.99%; `CC(O)CN1CCC(CN(C)C(=O)NC2CC2)CC1` (configuration not stated): 5.55%. Under `CCc1noc(CN(CCS(C)(=O)=O)C(C)(C)C)n1` stands -0.718%. Regarding `CC(=O)c1cccc(NC(=O)NCCOCC2CC2)c1`, the cytotoxicity at 10 µM was determined as 5.11%. Turning to `O=C(Nc1ccc(-n2ccnc2)c(F)c1)C1CCN(C(=O)C2CC2)CC1`, the cytotoxicity at 10 µM stood at 1.21%. For the compound `Fc1ccc(CNc2ccccc2Cn2cncn2)cc1`, the cytotoxicity at 10 µM was -0.719%. Under `Cc1nc(C(=O)Nc2cc(N3CCNC3=O)ccc2Cl)cs1` stands -1.33%; under `Cc1nc(C2CCCN2C(=O)CNS(C)(=O)=O)no1` (configuration not stated), 17.1%; under `COc1c(CNC2CCCOc3ccccc32)c(C)nn1C` (configuration not stated), 1.86%. Next, `O=C(NCCOc1ncc(Cl)cc1Cl)c1ccncc1F`: -3.78%; `CC[C@H](C)[C@H](N)C(=O)Nc1nc(-c2cnc(N(C)CCO)nc2)cs1`: -9.27%.

With `Cc1cccc(C)c1C(=O)N1C[C@@H](CN2CCOCC2)[C@@H](CO)C1`, the cytotoxicity at 10 µM came out at 0.0453%. Next, `CCCc1nnc(N(C)CC2CCCN(CC)C2)o1` (configuration not stated): -4.1%; `CC1=CC[C@@H]2CN(C(=O)c3ccc(-c4cc[nH]n4)cc3)C[C@@H]2C1`: 5.15%; `Cc1ccc(C)c(OCCN(C)C(=O)CCc2cn[nH]c2)c1`: 1.69%. Next, `CN1CCN(S(=O)(=O)c2ccc3c(c2)CN(C(=O)C(C)(C)C)CC3)CC1`: -8.91%; `CCCN1CCC(CC(=O)NCCc2nc(C)cc(C)n2)CC1`: -13.7%; `COc1cccc(-n2cc(CN(C)C(=O)c3cc[nH]n3)cn2)c1`: 16.3%. Next, `CC(C)CN1CCN(Cc2nc3c(s2)CCCC3)[C@H]2CS(=O)(=O)C[C@H]21`: 8.19%.

With `CN(CCn1ccnc1-c1ccccn1)S(C)(=O)=O`, the cytotoxicity at 10 µM turned out to be 12%. Under `CC(CO)Nc1ccc(-c2nc(Cc3ccc(F)cc3)no2)cn1` (configuration not stated) stands -11.9%; under `COc1ccc(C(=O)NCc2cccnc2N2CCOCC2)o1`, 3.1%; under `O=c1c(CN2CCCCC2)coc2ccc(Cl)cc12`, -2.56%.

With `CNc1nc2c(c(C(=O)N3CCCC3)n1)CN(C(=O)CCSC)CC2`, the cytotoxicity at 10 µM was -114%.

Consider `Cn1cncc1C(=O)N1CCCC(c2ccn[nH]2)C1` (configuration not stated), for which the cytotoxicity at 10 µM was -4.78%. Next, `CC(c1cncs1)N(C)Cc1ccc(CCC(C)(C)O)cc1` (configuration not stated): 4.68%; `CC(C)n1cnnc1CN(C)Cc1cnc(-c2ccccn2)nc1`: 11.9%; `c1cn(Cc2nnc(C3CCN(C4CCNCC4)CC3)n2C2CC2)cn1`: 1.74%. Next, `O=S(=O)(Cc1c(F)cccc1Cl)NCCCN1CCCCCC1`: -10%; `CCCOC(=O)N1CCC(c2nnc(Cn3cccn3)n2C2CC2)CC1`: -8.52%. Next, `COc1cccc(NC(=O)c2cc3c([nH]c2=O)CCCC3=O)c1`: -3.35%; `Cn1cc(C2CCCN2C(=O)c2cn(-c3ccccc3)nn2)cn1` (configuration not stated): -24%; `Cc1nccn1CCCC(=O)N1CCCC(c2noc(C(C)C)n2)C1` (configuration not stated): -35.8%.

As to `Cc1ccsc1CNCC1CCCN1c1cccnn1` (configuration not stated), the cytotoxicity at 10 µM was -4.48%.

As for `Clc1snnc1CN1CCCC1Cn1cccn1` (configuration not stated), the cytotoxicity at 10 µM is -17.9%. Under `CCc1[nH]ncc1C(=O)N1CCCC(n2cncn2)C1` (configuration not stated) stands -18.9%. Take `Cc1nc(C)c(C(=O)NCCNc2ncccc2C(F)(F)F)s1`: the cytotoxicity at 10 µM was -3.08%.

For `CCc1n[nH]c(C2CN(C(=O)c3ccc(NC4CC4)nc3)CCO2)n1` (configuration not stated), the cytotoxicity at 10 µM stood at 5.77%. Under `COc1ccc(OC)c(C(=O)N(C)Cc2nnc3ccccn23)c1` stands -0.972%. Next, `CCNC(=O)[C@@H]1CCCN1[C@@H](C(=O)NC)c1ccccc1OC`: -4.51%; `CN1CC2(CNCCN(C(=O)Nc3ccccc3)C2)CC1=O` (configuration not stated): 1.26%; `Cn1cc(CN2C[C@H]3CN(c4cncnc4)C(=O)[C@H]3C2)cn1`: -0.0682%.

On to `Cc1nnc(N2C[C@@H](OCC3CCCC3)[C@H]3OCCC[C@H]32)s1`, for which the cytotoxicity at 10 µM amounted to 14.3%. Next, `O=C1CCCC2=Nc3nonc3NC(c3ccc(F)cc3F)C12` (configuration not stated): 2.43%.
